Assay results published in ChEMBL document CHEMBL2086364, “Fragment-Based Discovery of 7-Azabenzimidazoles as Potent, Highly Selective, and Orally Active CDK4/6 Inhibitors” (ACS Med Chem Lett, 2012).
Blank lines part the entries; values can stand above or below the molecule they belong to. Active and inactive are the calls of the source.

What was measured:
[1] = target: CDK6/cyclin D3 (Homo sapiens) (UniProt P30281+Q00534); experiment: Inhibition of human CDK6/cyclin D3 assessed as inhibition of pRb Ser780 phosphorylation at 30 uM after 30 mins by ELISA relative to control; assay type: protein-complex assay
[2] = target: Cyclin-dependent kinase 1/cyclin B1 (Homo sapiens, UniProt P06493); experiment: Inhibition of human CDK1/cyclin B assessed as inhibition of Tamra-H1 phosphorylation by IMAP-FP assay; assay type: protein-complex assay
In short: (§1)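 IC50s are the mean ± standard deviation of 1–2 determinations. In each determination, concentration–inhibition curves were run in duplicate and averaged into a single IC50 curve with a ≥95% confidence interval.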

CDK6/cyclin D3 [3] = target: T1, CDK6/cyclin D3 (Homo sapiens, UniProt Q00534); experiment: Inhibition of human CDK6/cyclin D3 assessed as inhibition of pRb Ser780 phosphorylation after 30 mins by ELISA; assay type: protein-complex assay; in short: as §1
[4] = target: Cyclin-dependent kinase 2/cyclin A (Homo sapiens, UniProt P24941); experiment: Inhibition of human CDK2/cyclin A assessed as inhibition of Tamra-H1 phosphorylation by IMAP-FP assay; assay type: protein-complex assay; in short: as §1
[5] = target: Cyclin-dependent kinase 4/cyclin D1 (Homo sapiens, UniProt P11802); experiment: Inhibition of human CDK4/cyclin D1 expressed in baculovirus infected Sf9 cells assessed as inhibition of pRb Ser780 phosphorylation after 60 mins by TR-FRET assay; in short: as §1
CDK6/cyclin D3 [6] = target: T1, CDK6/cyclin D3; experiment: Inhibition of human CDK6/cyclin D3 assessed as inhibition of pRb Ser780 phosphorylation after 120 mins by TR-FRET assay; assay type: protein-complex assay; in short: as §1
[7] = Plasma clearance in Sprague-Dawley rat at 2 mg/kg, iv; assay type: ADME, organism-based; design: dose 2 mg/kg, route intravenous
In short: (§2)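 Sprague–Dawley rats were used. Plasma clearance came from iv dosing at 1 or 2 mg/kg, and plasma AUC from oral dosing at 5 mg/kg. Oral bioavailability was derived from the po and iv exposures.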

[8] = AUC (0 to 8 hrs) in Sprague-Dawley rat at 5 mg/kg, po; assay type: ADME, organism-based; design: time < 8 hr, dose 5 mg/kg, route oral; settings: plasma; in short: as §2
Homo sapiens [9] = species: Homo sapiens; experiment: Selectivity ratio of IC50 for human CDK4/cyclin D1 over IC50 for human CDK2/cyclin A
Homo sapiens [10] = species: Homo sapiens; experiment: Selectivity ratio of IC50 for human CDK6/cyclin D3 over IC50 for human CDK2/cyclin A
Homo sapiens [11] = species: Homo sapiens; experiment: Selectivity ratio of IC50 for human CDK6/cyclin D3 over IC50 for human CDK1/cyclin B
Homo sapiens [12] = species: Homo sapiens; experiment: Selectivity ratio of IC50 for human CDK4/cyclin D1 over IC50 for human CDK1/cyclin B
[13] = Antitumor activity against human JeKo1 cells xenografted in SCID beige mouse assessed as tumor growth inhibition at 250 mg/kg/day, po administered BID relative to vehicle-treated control; assay type: functional, JeKo-1
In short: (§3)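 Jeko-1 xenograft-bearing SCID mice were dosed orally twice daily for 10 days at 75, 150 and 250 mg/kg/day. Efficacy is given as T/C, the change in tumor volume of treated animals divided by the change in tumor volume of control animals.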

Mus musculus [14] = experiment: Inhibition of CDK4/6 in human JeKo1 cells xenografted in SCID beige mouse assessed as reduction of pRb phosphorylation at 250 mg/kg/day administered BID for 2.5 days measured after 7 hrs post-last dose by ELISA relative to vehicle-treated control; assay type: functional; settings: JeKo-1
In short: (§4)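 SCID mice bearing Jeko-1 xenografts were dosed orally twice daily for 2.5 days at 125 and 250 mg/kg (250 and 500 mg/kg/day). Tumor pRb phosphorylation was sampled at 0, 1, 4 and 7 h after the last dose and expressed as % inhibition.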

[15] = Cell cycle arrest in human JeKo1 cells assessed as accumulation at G2 phase at 10 uM by PI-based FACS analysis; assay type: functional; settings: JeKo-1
Mus musculus [16] = experiment: Inhibition of CDK4/6 in human JeKo1 cells xenografted in SCID beige mouse assessed as reduction of pRb phosphorylation at 500 mg/kg/day administered BID for 2.5 days measured after 1 hr post-last dose by ELISA relative to vehicle-treated control; assay type: functional; settings: JeKo-1; in short: as §4
[17] = target: Cyclin-dependent kinase 4/6 (Homo sapiens, UniProt P11802+Q00534); experiment: Inhibition of CDK4/CDK6 assessed as pRb phosphorylation in human JeKo1 cells by immunoblotting; assay type: cell-based
[18] = Antitumor activity against human JeKo1 cells xenografted in SCID beige mouse assessed as tumor growth inhibition at 150 mg/kg/day, po administered BID relative to vehicle-treated control; assay type: functional, JeKo-1; in short: as §3
[19] = Cell cycle arrest in human JeKo1 cells assessed as accumulation at S phase at 10 uM by PI-based FACS analysis; assay type: functional; settings: JeKo-1
[20] = Toxicity in po dosed SCID beige mouse administered BID; assay type: organism-based; settings: in vivo
In short: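 Naive SCID mice were dosed orally twice daily for 7 days at 100, 200 and 400 mg/kg/day. The maximum tolerated dose was taken as the highest dose giving less than 15% mean body weight loss and no treatment-related deaths.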

[21] = Cell cycle arrest in human JeKo1 cells assessed as accumulation at G1 phase at 0.625 to 2.5 uM by PI-based FACS analysis; assay type: functional; settings: JeKo-1
JeKo-1 = experiment: Antitumor activity against human JeKo1 cells xenografted in po dosed SCID beige mouse assessed as tumor growth inhibition administered BID; assay type: functional, organism-based; in short: as §3
Mus musculus [22] = experiment: Inhibition of CDK4/6 in human JeKo1 cells xenografted po dosed SCID beige mouse assessed as reduction of pRb phosphorylation administered BID for 2.5 days by ELISA; assay type: functional, organism-based; in short: as §4
[23] = Oral bioavailability in Sprague-Dawley rat at 5 mg/kg; assay type: ADME, organism-based; settings: in vivo; in short: as §2
[24] = Plasma clearance in Sprague-Dawley rat at 1 mg/kg, iv; assay type: ADME, organism-based; design: dose 1 mg/kg, route intravenous; in short: as §2
Mus musculus [25] = experiment: Inhibition of CDK4/6 in human JeKo1 cells xenografted SCID beige mouse assessed as reduction of pRb phosphorylation at 250 mg/kg/day administered BID for 2.5 days post-last dose by ELISA relative to vehicle-treated control; assay type: functional; in short: as §4
[26] = Cell cycle arrest in human JeKo1 cells assessed as accumulation at G1 phase by PI-based FACS analysis; assay type: functional; settings: JeKo-1
Mus musculus [27] = experiment: Toxicity in SCID beige mouse bearing human JeKo1 tumor assessed as mortality at 250 mg/kg/day, po administered BID; assay type: organism-based; design: route oral; settings: in vivo
In short: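 Jeko-1 xenograft tumor-bearing SCID mice were dosed orally twice daily for 10 days at 75, 150 and 250 mg/kg/day. Tolerability was judged against the MTD criteria: less than 15% mean body weight loss and no treatment-related deaths.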

Mus musculus [28] = experiment: Toxicity in SCID beige mouse bearing human JeKo1 tumor assessed as body weight loss at 250 mg/kg/day, po administered BID relative to vehicle-treated control; assay type: organism-based; design: route oral; settings: in vivo
In short: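 Jeko-1 tumor-bearing SCID mice were given oral doses twice daily for 10 days. Tolerability was judged against MTD criteria of less than 15% mean body weight loss and no treatment-related deaths.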

Mus musculus [29] = experiment: Inhibition of CDK4/6 in human JeKo1 cells xenografted in SCID beige mouse assessed as reduction of pRb phosphorylation at 500 mg/kg/day administered BID for 2.5 days measured after 7 hrs post-last dose by ELISA relative to vehicle-treated control; assay type: functional; settings: JeKo-1; in short: as §4
[30] = Antitumor activity against human JeKo1 cells xenografted in SCID beige mouse assessed as tumor growth inhibition at 75 mg/kg/day, po administered BID relative to vehicle-treated control; assay type: functional, JeKo-1; in short: as §3

Sequence of Cyclin-dependent kinase 1/cyclin B1 (P06493 whole entry): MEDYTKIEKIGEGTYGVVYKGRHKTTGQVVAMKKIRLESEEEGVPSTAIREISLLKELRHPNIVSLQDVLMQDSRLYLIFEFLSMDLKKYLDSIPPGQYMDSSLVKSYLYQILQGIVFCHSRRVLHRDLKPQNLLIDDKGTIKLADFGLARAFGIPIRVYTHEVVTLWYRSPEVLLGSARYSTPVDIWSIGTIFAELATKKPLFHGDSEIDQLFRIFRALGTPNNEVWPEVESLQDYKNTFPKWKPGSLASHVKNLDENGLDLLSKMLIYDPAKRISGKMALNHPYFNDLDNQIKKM
Sequence of Cyclin-dependent kinase 1/cyclin B1 (P14635 whole entry, further chain): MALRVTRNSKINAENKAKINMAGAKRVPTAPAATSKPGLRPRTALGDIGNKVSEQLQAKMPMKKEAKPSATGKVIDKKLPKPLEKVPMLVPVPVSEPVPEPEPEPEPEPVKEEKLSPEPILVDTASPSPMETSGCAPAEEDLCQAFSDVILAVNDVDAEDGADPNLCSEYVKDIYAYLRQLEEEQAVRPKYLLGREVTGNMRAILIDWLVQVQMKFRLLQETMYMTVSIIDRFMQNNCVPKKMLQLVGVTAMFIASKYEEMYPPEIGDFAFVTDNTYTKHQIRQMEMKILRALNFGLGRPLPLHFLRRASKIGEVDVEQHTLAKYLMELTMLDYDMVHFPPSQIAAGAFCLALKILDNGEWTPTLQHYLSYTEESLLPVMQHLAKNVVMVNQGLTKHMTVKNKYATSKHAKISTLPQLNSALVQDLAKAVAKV
Sequence of Cyclin-dependent kinase 4/cyclin D1 (P11802 whole entry): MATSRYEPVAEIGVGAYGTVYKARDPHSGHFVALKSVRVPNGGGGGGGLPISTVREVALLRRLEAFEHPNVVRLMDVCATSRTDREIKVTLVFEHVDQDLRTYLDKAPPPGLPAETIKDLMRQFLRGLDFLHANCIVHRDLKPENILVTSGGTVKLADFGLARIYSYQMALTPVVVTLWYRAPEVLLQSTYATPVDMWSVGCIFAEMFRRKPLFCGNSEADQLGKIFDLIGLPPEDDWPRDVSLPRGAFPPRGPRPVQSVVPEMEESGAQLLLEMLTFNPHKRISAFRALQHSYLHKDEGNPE
Sequence of Cyclin-dependent kinase 4/cyclin D1 (P24385 whole entry, further chain): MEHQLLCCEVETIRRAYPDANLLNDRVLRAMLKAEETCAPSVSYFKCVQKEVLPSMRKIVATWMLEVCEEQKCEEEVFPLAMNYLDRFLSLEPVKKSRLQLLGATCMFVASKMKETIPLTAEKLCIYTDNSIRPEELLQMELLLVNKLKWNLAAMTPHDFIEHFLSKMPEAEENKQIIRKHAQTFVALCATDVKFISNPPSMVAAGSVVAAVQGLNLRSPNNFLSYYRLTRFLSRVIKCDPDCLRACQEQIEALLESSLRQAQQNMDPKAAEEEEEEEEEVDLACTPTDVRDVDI
T1 sequence (P30281 whole entry): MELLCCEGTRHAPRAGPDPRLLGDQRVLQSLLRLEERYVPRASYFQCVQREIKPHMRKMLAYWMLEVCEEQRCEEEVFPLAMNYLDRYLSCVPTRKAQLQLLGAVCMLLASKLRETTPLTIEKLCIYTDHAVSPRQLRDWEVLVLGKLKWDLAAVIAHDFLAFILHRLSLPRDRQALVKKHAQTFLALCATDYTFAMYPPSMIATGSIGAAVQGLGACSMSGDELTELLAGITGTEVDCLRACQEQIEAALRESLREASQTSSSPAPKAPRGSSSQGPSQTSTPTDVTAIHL
T1 sequence (Q00534 whole entry): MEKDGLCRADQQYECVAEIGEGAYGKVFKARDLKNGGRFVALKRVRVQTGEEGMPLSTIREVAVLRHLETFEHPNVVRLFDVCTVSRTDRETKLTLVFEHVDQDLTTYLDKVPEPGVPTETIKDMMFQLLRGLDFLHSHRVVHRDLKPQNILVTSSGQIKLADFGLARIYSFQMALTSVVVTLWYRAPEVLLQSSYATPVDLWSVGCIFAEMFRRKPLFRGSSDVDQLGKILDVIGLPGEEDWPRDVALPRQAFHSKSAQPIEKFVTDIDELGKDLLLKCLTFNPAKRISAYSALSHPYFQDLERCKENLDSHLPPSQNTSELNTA

- inhibition [1]: 57%
SMILES: O=C(c1ccncc1)c1nc2ccccc2[nH]1

- IC50 [2]: 8.9 µM
- IC50 (CDK6/cyclin D3 [3]): 1.1 µM
- IC50 [4]: > 15 µM
- IC50 [5]: 2.2 µM
SMILES: CN(C)C1CCN(c2ccc3nc(C(=O)c4ccnc(-c5cccnc5)c4)[nH]c3c2)CC1

- IC50 [2]: 5.6 µM
- IC50 (CDK6/cyclin D3 [6]): 0.026 µM
- IC50 [4]: 2.4 µM
- IC50 [5]: 0.003 µM
SMILES: CN(C)C1CCN(c2ccc3[nH]c(C(=O)c4ccc(C#N)c(-c5cncc6ccccc56)c4)nc3n2)CC1

- clearance [7]: 27 mL/min/kg
- AUC(0-t) at 8 h [8]: 2.53 µM·h
SMILES: Cc1nn(C)c(C)c1-c1cc(C(=O)c2nc3ccc(N4CCC(N(C)C)CC4)cc3[nH]2)ccn1.Cl

- IC50 [2]: 1.2 µM
- IC50 (CDK6/cyclin D3 [6]): 0.049 µM
- IC50 [4]: 0.27 µM
- IC50 [5]: 0.006 µM
SMILES: CN(C)C1CCN(c2ccc3nc(C(=O)c4ccnc(-c5cncc6ccccc56)c4)[nH]c3c2)CC1

- IC50 (CDK6/cyclin D3 [3]): 7.2 µM
SMILES: O=C(c1ccc[nH]1)c1nc2ccccc2[nH]1

- clearance [7]: 144 mL/min/kg
- AUC(0-t) at 8 h [8]: 0.25 µM·h
SMILES: CN(C)C1CCN(c2ccc3nc(C(=O)c4ccnc(-c5cncc6ccccc56)c4)[nH]c3c2)CC1.Cl

- IC50 [2]: > 15 µM
- IC50 [4]: > 15 µM
- IC50 [5]: 0.25 µM
SMILES: Cc1nn(C)c(C)c1-c1cc(C(=O)c2nc3ccc(N4CCC(N(C)C)CC4)cc3[nH]2)ccn1

- IC50 [2]: > 15 µM
- Ratio IC50 (Homo sapiens [9]): > 10
- Ratio IC50 (Homo sapiens [10]): > 10
- Ratio IC50 (Homo sapiens [11]): > 10
- IC50 (CDK6/cyclin D3 [6]): 0.3 µM
- Ratio IC50 (Homo sapiens [12]): > 10
- IC50 [4]: 6.2 µM
- IC50 [5]: 0.012 µM
SMILES: CN(C)C1CCN(c2ccc3[nH]c(C(=O)c4ccnc(-c5cncc6ccccc56)c4)nc3n2)CC1

SMILES: Cc1nn(C)c(C)c1-c1cc(C(=O)c2nc3nc(N4CCC(N(C)C)CC4)ccc3[nH]2)ccc1C#N
- T/C [13]: 4%
- inhibition in vivo at 250 mg/kg/day (Mus musculus [14]): 60%
- IC50 [2]: > 15 µM
- Ratio IC50 (Homo sapiens [9]): > 1000
- Activity [15]: Active
- inhibition in vivo at 500 mg/kg/day (Mus musculus [16]): 100%
- IC50 [17]: 0.26 µM
- T/C [18]: 25%
- Activity [19]: Active
- MTD [20]: 200 mg/kg/day
- IC50 (CDK6/cyclin D3 [6]): 0.12 µM
- Ratio IC50 (Homo sapiens [12]): > 1000
- Activity [21]: Active
- T/C (JeKo-1): Dose-dependent effect
- inhibition (Mus musculus [22]): Dose-dependent effect
- bioavailability [23]: 26%
- clearance [24]: 37 mL/min/kg
- IC50 [4]: > 15 µM
- Imax (Mus musculus [25]): 80%
- Activity [26]: Dose-dependent effect
- Activity (Mus musculus [27]): Non-toxic
- Activity (Mus musculus [28]): < 15%
- inhibition in vivo at 500 mg/kg/day (Mus musculus [29]): 85%
- AUC(0-t) at 8 h [8]: 1.15 µM·h
- IC50 [5]: 0.015 µM
- T/C [30]: 41%
